Assay results of several laboratories.
Each line is one published result; the experiments were not run side by side.
PMV: Plasmepsin V (PMV, Plasmodium falciparum, UniProt Q8I6Z5)
PADI1: Protein-arginine deiminase type-1 (PADI1, Homo sapiens, UniProt Q9ULC6)

For Cc1cccc(C)c1OCC(=O)N[C@@H](Cc1ccccc1)[C@H](O)C(=O)N1CSC(C)(C)[C@H]1C(=O)N[C@H]1c2ccccc2C[C@H]1O, the activity vs control was 77% (PMV; enzyme activity, inhibitor, fluorescence; 10 µM).
With COc1ncccc1-c1cnn2ccc(N3CCN(C(=O)OC(C)C)CC3)nc12 the remaining binding was 98% (Serine/threonine-protein kinase 32B (STK32B, Homo sapiens, UniProt Q9NY57); binding, competition with immobilised ligand; 1 µM).
CC(C)C[C@H](CC(=O)NO)C(=O)N[C@H](C(=O)N[C@@H](C)C(=O)NCCN)C(C)(C)C gave an inhibition of 13% (Disintegrin and metalloproteinase domain-containing protein 17 (ADAM17, Homo sapiens, UniProt P78536); enzyme activity, inhibitor; 1 µM).
The activity vs control of Cc1ccccc1CNC(=O)[C@H]1N(C(=O)[C@@H](O)[C@H](Cc2ccccc2)NC(=O)c2cccc(O)c2C)CSC1(C)C is reported as 73% (PMV; enzyme activity, inhibitor, fluorescence; 10 µM).
For Nc1ncc(-c2nc(N3CCOCC3)nc(N3CCOCC3)n2)c(C(F)F)n1, the remaining binding was 0% (Phosphatidylinositol 4,5-bisphosphate 3-kinase catalytic subunit alpha isoform (PIK3CA, Homo sapiens, UniProt P42336, H1047L); binding, competition with immobilised ligand; 10 µM).
COC(=O)[C@H](CCCNC(=N)N)NC(=O)c1ccccc1 has a Km of 370 µM (PADI1; enzyme activity, substrate).
Cc1nn(C)cc1-c1nc2c(N3CCN(Cc4ccc(Cl)cc4)CC3)c(Cl)cnc2[nH]1 gave a remaining binding of 100% (Activin receptor type-1-like (ACVRL1, Homo sapiens, UniProt P37023); binding, competition with immobilised ligand; 1 µM).
CCN(CC)CCCC[C@H](NC(=O)[C@H](CC(C)C)NC(=O)[C@H](C)NC(=O)[C@H](Cc1ccccc1)NC(=O)c1ccc(C(C)(C)C)cc1)C(=O)N[C@@H](CO)C(=O)OC gave a ΔTm of -0.62 °C (ATPase family AAA domain-containing protein 2, bromodomain (ATAD2, Homo sapiens, UniProt Q6PL18); thermal stability, DSF; 25 µM).
For C#Cc1n[nH]c2c(-c3cn(C(C)c4ccccn4)c(=O)[nH]c3=O)cc(F)cc12 (stereo not shown), the inhibition was -7.1% (Dual specificity tyrosine-phosphorylation-regulated kinase 2 (DYRK2, Homo sapiens, UniProt Q92630); enzyme activity, inhibitor; 1 µM).
For CCOC(=O)[C@H](CCCN=C(N)N)NC(=O)c1ccccc1, the Km was 190 µM (PADI1; enzyme activity, substrate).
